The list is not random: actives were taken first. Their share in the collection is about 1.8%.
eIF4H inh = inhibitors of RNA binding by human eIF4H; Q15056; eIF4H fluorescence polarization binding assay; inhibition, % at 35 µM; hit rate 0.94% among 290,000;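 further: calls also rest on retests at 20 µM and on dose response follow-up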
MT1-MMP act inh = inhibitors of human MT1-MMP activation. P50281. HT1080 RFP-PRO-GFP cells, GFP/RFP ratio fluorescence, overnight; percent of plate control window, DMSO zero. GFP/RFP ratio change, % at 20 µM. hit rate 0.061% among 360,000;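 active means GFP/RFP ratio change of at least 30% with cell ATP level not reduced by more than half and red fluorescence within 50% of control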
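Assay system: HT1080 RFP-PRO-GFP cells | Dosing: 20 µM single dose, 1% DMSO | Incubation: Cells overnight before dosing, compound overnight, 37 °C, 5% CO2 | Evaluation: GFP/RFP fluorescence ratio | Control set: DMSO-only wells and HT1080 RFP-L50D-GFP cell wells as references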
PABP FP inh = blocks human PABP binding to poly(A) RNA; P11940; fluorescence polarization; calls only at 35 µM; hit rate 1% among 290,000; AID 2014;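 further: calls also rest on retests at 20 µM and on dose response follow-up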
SKN-1 inh = blocks SKN-1 activity in C. elegans; C. elegans VP596 Pgst-4::GFP/RFP ratio, acrylamide-induced, 24 h; AID 624304; inhibition, % at 21.8 µM; hit rate 0.49% among 360,000;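 active means interference check ratio from 0.5 to 1.5 plus GFP to RFP signal ratio inhibition reaching or exceeding a fixed threshold, cut at about 30% in these data, passing the limit was not always enough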
MLLE-PAM2 inh = blocks PAM2 peptide binding to the PABP1 MLLE domain | hit rate 0.36% among 360,000 | GST-MLLE / FITC-PAM2 fluorescence polarization | P11940 | AID 588489 | inhibition, % at 20 µM; in the data active means inhibition above about 35%, passing the limit was not always enough;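 further: plate controls were DMSO wells with GST-MLLE for no effect and wells lacking GST-MLLE protein for full effect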
Starred values were filed as active, the others as inactive; i = inactive; u = inconclusive; x = no result given; + = active, no number. Unless noted, how the calls were made is not given here.

SMILES | eIF4H inh | MT1-MMP act inh | PABP FP inh | SKN-1 inh | MLLE-PAM2 inh
CN(C)c1ccc(/C=C(/C#N)C(=O)Nc2nc3c(s2)CCN(Cc2ccccc2)C3)cc1 | x | -93 | x | 48* | 53
Cc1cc(C)nc(NN2C(=O)/C(=C/c3ccc(O)cc3)SC2=S)n1 | u | -87 | + | 5 | -125
CC(Nc1ccc(F)cc1)=[N+](C)CCNS(=O)(=O)c1ccc(Cl)cc1 | 11 | -6 | + | 23 | -121
Cc1ccc(C)c(-n2c(CNC(=O)c3ccco3)nnc2SCC(=O)Nc2nnc(C)s2)c1 | -7 | 3 | i | 8 | 15
Cc1cc2cc(CNC(=O)c3cccs3)ccc2n1C | 8 | 30 | i | 34 | 45*
COCCN=c1scc(-c2ccco2)n1/N=C/c1ccc(O)c(O)c1O | u | -1 | + | 8 | 19
CCOc1ccc(-c2nnc(-c3cccs3)o2)cc1 | 2 | 0 | i | 70* | -4
CCOc1ccccc1CNc1ccc(O)cc1 | 51 | 17 | + | 42* | 4
COc1ccc(-c2cc(-c3ccco3)[nH]c(=O)c2C#N)cc1 | 74* | -22 | + | -7 | 7
Clc1ccc(-c2nc3cc(CN4CCCCC4)ccc3o2)cc1 | -8 | 0 | i | 77* | 1
CCOc1ccc(S(=O)(=O)N(CC(=O)N/N=C/c2ccc(-c3ccc([N+](=O)[O-])cc3)o2)c2ccccc2)cc1 | 79* | 2 | + | 18 | -31
CN(C)C(=O)c1ccc(NC(=O)COC(=O)C2(c3ccccc3)CCCC2)cc1 | x | 15 | x | -5 | -7
Cc1cccn2c(=O)c3cc(C(=O)NCCc4ccccc4)c(=N)n(Cc4ccco4)c3nc12 | 52 | -3 | i | 18 | -7
O=S1(=O)CCOC[C@H](c2ccccc2)N1Cc1ccccc1F | -14 | 3 | i | 9 | 2
CCCNC(=O)c1ccc2snnc2c1 | 4 | -2 | i | 36* | -2
CCn1c(SCC(=O)OC)nc2sc3c(c2c1=O)CCC3 | 72* | -2 | i | 3 | -6
O=C(COC(=O)c1ccc2ncsc2c1)Nc1ccccc1Br | x | 3 | x | -6 | 0
COCCNC(=O)/C(C#N)=C/c1cc(C)n(-c2ccc(C)cc2)c1C | 13 | -4 | i | 4 | -4
CC(OC(=O)CCC1CCCCC1)C(=O)Nc1ccc(S(N)(=O)=O)cc1 (stereo unspecified) | x | 1 | x | 14 | -30
Nc1ccc(N2CCN(c3ccc(F)cc3)CC2)cc1 | 4 | -5 | i | 0 | 3
O=C(O)CN1C(=O)/C(=C\c2cc(Br)ccc2OCc2ccc([N+](=O)[O-])cc2)SC1=S | 68* | 3 | + | -5 | 16
CCC(c1nnnn1-c1ccc2c(c1)OCCO2)N1CCN(Cc2c(F)cccc2Cl)CC1 (stereo unspecified) | x | -6 | x | -5 | x
NC(c1ccccc1)c1csc(Nc2ccc(C(=O)NCCCO)cn2)n1 (stereo unspecified) | x | 2 | x | 7 | -3
CSc1cccc(CN2CCC(CCC(=O)NC3CC3)CC2)c1 | 0 | x | i | 0 | 3
CCCCNC(=S)N(C)/N=C/c1c(F)c(F)c(F)c(F)c1F | -5 | -5 | i | -4 | -16
SMILES | eIF4H inh | MT1-MMP act inh | PABP FP inh | SKN-1 inh | MLLE-PAM2 inh
Cc1c(C(=O)O)cccc1-c1ccc(/C=C2/NC(=O)N(c3ccccc3)C2=O)o1 | 9 | -2 | i | -4 | 6
COc1cccc(-c2nc(=S)c3c(o2)CCCC3)c1 | -2 | -6 | i | 6 | 45*
O=C(/C=C/c1ccco1)N(c1ccccn1)c1ccccn1 | 101* | -5 | i | 3 | 17
CN(C(=O)CSc1nnc(-c2cccnc2)n1-c1ccccc1F)C1CCS(=O)(=O)C1 (stereo unspecified) | 39* | 1 | + | -7 | -22
Fc1cccc(NC(=S)Nc2cccnc2)c1 | 0 | 2 | i | 9 | 42*
N#C/C(=C\c1ccccn1)c1nc2ccccc2s1 | u | -104 | u | 10 | -40
Cc1ccc(-n2[nH]c(C)c(/C=N/n3c(C)nc4ccccc4c3=O)c2=O)cc1 | 3 | 6 | i | 14 | 5
COc1ccc(CCC2=NCCN2C(CC(C)C)c2nc3ccccc3[nH]2)cc1 (stereo unspecified) | x | 1 | x | 3 | 6

Screens as filed in PubChem BioAssay.
